Here are results for 15 compounds from ChEMBL document CHEMBL2434834, “Synthesis of pyrido[2,1-a]isoquinolin-4-ones and oxazino[2,3-a]isoquinolin-4-ones: new inhibitors of mitochondrial respiratory chain” (Eur J Med Chem, 2013).

Structures are written as SMILES.

A short description of the first experiment: Inhibition of NADH oxidase in beef heart sub-mitochondrial particles by UV-spectrophotometric analysis. Set-up: species or system Bos taurus. In outline:
(§1)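 Inverted beef-heart submitochondrial particles were made by extensive sonication of frozen-thawed mitochondria and stored at -70 °C at 28 mg/mL protein (Bradford). After incubation with inhibitor, particles were diluted to […] in 50 mM potassium phosphate pH 7.4 with 1 mM EDTA, at 22 °C with NADH. Aerobic NADH oxidation was followed at 340 nm (ε 6.22 mM⁻¹ cm⁻¹), with rates taken from the linear decrease at increasing inhibitor concentrations.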
`COc1cc2c(cc1OC)C1(Cc3ccccc3)OC(C)=CC(=O)N1CC2` (stereo not given) returned an IC50 of 1530 nM.

For `COc1cc2c(cc1OC)C1(C)OC(C)=CC(=O)N1CC2` (stereo not given), half-maximal inhibition (IC50) was put at 1360 nM.

Compound `COc1cc2c(cc1OC)-c1cc(C)cc(=O)n1CC2` returned an IC50 of 8230 nM.

`COc1cc2c(cc1OC)C1(C)OC(c3ccccc3)=CC(=O)N1CC2` (stereo not given) yielded an IC50 of 1320 nM.

In turn, `COc1cc2c(cc1OC)-c1cc(-c3ccco3)cc(=O)n1CC2` showed an IC50 of 12500 nM.

`COc1cc2c(cc1OC)C1(C)OC(c3ccco3)=CC(=O)N1CC2` (stereo not given) gave a half-maximal inhibitory concentration (IC50) of 900 nM.

Consider `Cc1cc2n(c(=O)c1)CCc1cc(O)c(O)cc1-2`, for which the IC50 was determined as 3440 nM. This IC50 is about 3.8-fold higher than that of the compound before.

`COc1cc2c(cc1OC)-c1c(-c3ccccc3Br)c(C)cc(=O)n1CC2` had an IC50 of 4240 nM.

As to `COc1cc2c(cc1OC)C1(Cc3ccccc3Br)OC(C)=CC(=O)N1CC2` (stereo not given), the IC50 was determined as 1390 nM. This IC50 is about 3.1-fold lower than that of the compound before.

As for `COc1cc2c(cc1OC)-c1c(-c3ccccc3)c(C)cc(=O)n1CC2`, the IC50 was 4690 nM.

Turning to `COc1cc2c(cc1OC)-c1cc(-c3ccccc3)cc(=O)n1CC2`, the IC50 is > 30000 nM.

Compound `C=C(C)[C@H]1Cc2c(ccc3c2O[C@@H]2COc4cc(OC)c(OC)cc4[C@@H]2C3=O)O1` [ROTENONE] showed an IC50 of 5.1 nM. This lies in the single-digit nanomolar range.

The next experiment can be described thus: Inhibition of NADH oxidase in beef heart sub-mitochondrial particles after 5 mins. Set-up: species or system Bos taurus. In outline: as §1
`CC(C)Cc1cnc(CC(C)C)c(=O)[nH]1` came in with an IC50 of 13000 nM. In other words, the double-digit micromolar range.

`COc1cc(O)c2nc3n(c(=O)c2c1)-c1ccccc1C(=O)N1CCC[C@@H]31` came in with an IC50 of 2500 nM.

Consider `COc1ccc2nc3n(c(=O)c2c1)-c1ccccc1C(=O)N1CCC[C@@H]31`, for which inhibition was half-maximal at 1500 nM (IC50).
